# 697 NFkB inh – inhibitors of the PMA/ionomycin-induced NF-kB reporter in 697 B cells. 330,000 compounds, 0.33% hits. 697 B-cell NF-kB luciferase reporter, 16 h. inhibition, % at 4 µM; in the data active = inhibition above about 35%
# TAG inh – inhibitors of triacylglycerol accumulation | H9c2 cells, Nile Red lipid (TAG) fluorescence; cells loaded with 200 µM oleic acid | inhibition, % at 12.5 µM | 230,000 compounds, 0.66% hits;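 active = pattern-corrected inhibition of lipid staining of at least 50% with the nuclear-stain viability signal not falling by more than 50%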;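 note: 0% = DMSO wells and 100% = triacsin C control wells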
# Lipid droplet – hepatic lipid droplet formation modulation | 240,000 compounds, 0.4% hits | AID 1656 | inhibition, % at 6.5 µM | AML12 mouse hepatocytes, oleate lipid droplets, BODIPY imaging;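 active = lipid droplet intensity inhibited by at least 50%, with more than 500 cells counted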
#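 Test system: AML12 mouse liver cells; schedule: overnight exposure; technique: high-content imaging of BODIPY-stained droplets and DAPI nuclei; read-out: % inhibition of corrected integrated BODIPY droplet signal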
# Gli-Sufu antag – Gli-Sufu pathway antagonism; Sufu-KO-LIGHT fibroblasts, Gli luciferase reporter luminescence; 340,000 compounds, 0.74% hits; AID 588413; inhibition, % at 5 µM;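 active = inhibition above about 55%, limit read from the data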;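 note: 0% = DMSO-treated cells and 100% = wells with medium but no cells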
# iPSC survival up – hiPSC single-cell survival enhancement; ATPlite luminescence; 100% = ROCK inhibitor wells, 0% = DMSO; survival enhancement, % at 20 µM; 360,000 compounds, 0.044% hits; AID 602274; in the data active = survival enhancement above about 18%;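 note: cells exposed to compounds for 16 hours before the ATP read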
# Jurkat NFkB inh – inhibitors of the PMA/ionomycin-induced NF-kB reporter in Jurkat cells; PMA/ionomycin-induced NF-kB luciferase reporter, luminescence; inhibition, % at 4 µM; 330,000 compounds, 0.53% hits; AID 435003; in the data active = inhibition above about 50%
# Jurkat NFkB conf – lowers PMA/ionomycin-induced NF-kB signal in Jurkat cells; shares compounds with Jurkat NFkB inh; Jurkat NF-kB luciferase, 16 h; inhibition, % at 4 µM; 2,700 compounds, 27% hits; AID 435020;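 active = inhibition reaching about 45% at 4 µM in either replicate, limit read from the data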;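 note: plate controls were PMA/ionomycin stimulated DMSO wells for no effect and unstimulated DMSO wells for full effect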
# 697 NFkB conf – inhibitors of the PMA/ionomycin-induced NF-kB reporter in 697 B cells, retest | shares compounds with 697 NFkB inh | 697 B-cell NF-kB luciferase, 16 h | inhibition, % at 4 µM | 2,000 compounds, 35% hits; in the data active = inhibition mostly above about 28%, no sharp cut-off; inactive = mostly below about 22%
# Starred values were filed as active, the others as inactive; i = inactive; . = no result given. Only some compounds are listed: those with a hit (about 1.8% of all), similar ones and a draw of the others.
SMILES,697 NFkB inh,TAG inh,Lipid droplet,Gli-Sufu antag,iPSC survival up,Jurkat NFkB inh,Jurkat NFkB conf,697 NFkB conf
CC(C)(C)c1ccc2c(c1)C(=O)c1ccccc1C2=O,-358.1,.,0.0,-104.5,-1.3,-206.4,-125.5,-287.5
Cc1cc(/C=C2\Sc3ccccc3N2C)cc(C)[n+]1CC1CCCO1 (stereo unspecified),36.0*,.,-103.2,88.3*,0.6,96.8*,40.8,-0.1
CC(=O)NC12CC3CC(C1)CC(C(=O)OCC(=O)c1ccc4c(c1)OCCO4)(C3)C2,-8.2,-13.5,.,-33.0,-0.8,-164.3,-81.0,.
CCOCCCNC(=O)CCS(=O)(=O)Cc1ccc(C)cc1,9.7,.,.,1.6,1.2,10.0,.,.
CC1CCCN(c2ccc([N+](=O)[O-])cc2C(=O)c2ccccc2)C1 (stereo unspecified),35.2*,30.9,-121.8,44.4,-3.9,51.4*,40.5,30.1*
CCC(C(=O)NCc1ccc(C)o1)n1nc(C)c2c(C)n(-c3ccccc3)nc2c1=O (stereo unspecified),-18.4,.,24.5,-51.0,-0.3,10.6,.,.
CCOC(=O)c1sc(NC(=O)c2ccc(Br)o2)cc1C,-104.8,-0.7,.,-0.9,-1.9,-176.8,-98.5,.
c1ccc(-c2csc(Nc3ccc4c(c3)OCCO4)n2)cc1,i,-23.8,2.2,-59.0,-3.9,-223.0,-82.0,-218.3
O=C(CCCc1ccccc1)c1ccc2c(c1)OCCO2,-269.7,.,-4.0,40.4,-6.4,41.8,.,-209.8
Cc1ccccc1/C=N/Nc1nc2ccccc2[nH]1,-23.8,10.8,-3.0,-18.4,2.7,-50.0,.,.
Cc1cc(C(=O)N(C)Cc2c(F)cccc2Cl)c2ccccc2n1,-7.0,.,-37.2,-22.7,-0.6,7.6,.,.
O=C(CSc1nnc2n(C3CCCC3)c(=O)c3ccccc3n12)N1CCCCCC1,26.4,.,-1.1,2.5,-1.1,-0.8,.,.
O=C(Nc1ccc2c(c1)CCC2)c1ccc(F)cc1,-229.9,.,2.0,-113.9,-1.5,-201.3,-91.3,.
CSc1nc(O)c(/C=C2\C=Nc3ccccc32)[nH]1,-37.4,.,-2.2,5.8,-2.6,-40.3,.,.
O=C(NCc1ccccc1)c1nccnc1CO,11.9,.,-1.8,11.1,0.9,0.4,.,.
COc1cc(C(=O)NCc2nnc(SCC(=O)NCc3ccco3)o2)cc(OC)c1OC,-4.7,.,-7.0,-5.5,-0.5,6.2,.,.
O=C(c1ccccc1)c1cnc(Nc2ccccc2Cl)s1,-148.7,.,.,-117.8,-4.1,-155.9,-71.6,.
CCOC(=O)c1sc(NC(=O)c2cccs2)cc1C,-200.8,.,7.2,-34.2,-3.7,-152.4,-104.4,.
COc1ccc(C2C(O)C(c3c[nH]c4ccccc34)=NN2C(=O)CCl)cc1 (stereo unspecified),97.4*,.,-23.3,85.8*,-0.5,100.4*,-2.0,-153.4
CC(=O)c1c(C)[nH]c(C(=O)OCC(=O)Nc2cc(Cl)ccc2[N+](=O)[O-])c1C,-10.5,-4.0,-9.8,5.1,-1.9,4.8,.,.
O=c1c2c3c(sc2nc2n1N=C(c1cccs1)CS2)CCCC3,-312.8,.,.,7.7,-3.5,-194.9,-63.5,-120.3
COc1ccc(C(=O)Nc2ccc3c(c2)C(=O)N(C)C3=O)cc1OC,-52.1,.,8.6,-8.8,-0.4,-14.6,.,.
c1coc(-c2cc3nc(NC4CCCCC4)ccn3n2)c1,.,17.7,.,.,-2.4,.,.,.
COc1cc(C)ccc1S(=O)(=O)NC(=O)C1(C)CCN1C(=O)Cc1ccc(Cl)cc1Cl (stereo unspecified),.,-7.4,.,.,2.1,.,.,.
O=C(Nc1nc2ccc(F)cc2s1)c1ccccn1,-385.0,.,-46.3,54.4,.,96.0*,-3.8,-332.4
COc1ccc(CNC(=O)C/C(C)=N/NC(=O)COc2cccc(C)c2)cc1,12.3,-2.8,-7.2,-7.6,1.8,-1.3,.,.
Clc1ccc(OCCN2CCN(c3ncnc4sccc34)CC2)cc1,100.4*,.,-80.8,81.3*,-2.7,66.8*,75.7*,96.3*
N=c1c2c(-c3ccccc3)c(-c3ccccc3)n(Cc3ccccc3)c2ncn1CCCn1ccnc1,37.4*,.,.,25.5,-6.0,57.7*,42.1,24.1*
O=C(Nc1nc2ccccc2s1)c1ccccc1,-261.2,7.6,17.9,-123.4,-0.9,-219.7,-147.2,-310.5
O=C(Nc1ccc([N+](=O)[O-])cc1)c1ccccc1,-69.2,15.3,2.6,-46.8,-0.7,-58.4,.,.

# Compound activity deposited in PubChem by Sanford-Burnham Center for Chemical Genomics.
